Laboratory results as given in ChEMBL document CHEMBL4304821, “Synthesis and structure-activity relationship of nitrile-based cruzain inhibitors incorporating a trifluoroethylamine-based P2 amide replacement” (Bioorg Med Chem, 2019).
Calls of active or inactive are those of the source. The rule behind the calls is not given here.

Legend:
[1] = molecular target: Cruzipain (Trypanosoma cruzi) (UniProt P25779); test: Inhibition of Trypanosoma cruzi cruzain assessed as initial velocity using Z-Phe-Arg-7-amido-4-methylcoumarin as substrate preincubated for 2 mins followed by susbtrate addition by fluorescence based analysis
Summary of the method: (§1)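 Recombinant cruzain was the catalytic domain of cruzipain without the C-terminal extension, used at 0.15 nM. The assay ran at 37 °C in 100 mM acetate buffer pH 5.5 with 300 mM NaCl, 5 mM DTT, 5% v/v DMSO and 0.01% Triton X-100. Hydrolysis of Z-Phe-Arg-AMC was followed as rate by fluorescence (ex 355/em 460 nm).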

[2] = molecular target: T1, Cruzipain (Trypanosoma cruzi, UniProt P25779); test: Inhibition of Trypanosoma cruzi cruzain assessed as inhibitor constant using Z-Phe-Arg-7-amido-4-methylcoumarin as substrate preincubated for 2 mins followed by susbtrate addition by fluorescence based analysis; summary of the method: as §1
[3] = molecular target: T1, Cruzipain; test: Inhibition of Trypanosoma cruzi cruzain using Z-Phe-Arg-7-amido-4-methylcoumarin as substrate preincubated for 2 mins followed by susbtrate addition by fluorescence based analysis; summary of the method: as §1
[4] = Lipophilicity, log Kw of compound by HPLC analysis; format: physicochemical
[5] = system: Trypanosoma cruzi; test: Antitrypanosomal activity against Trypanosoma cruzi Y strain amastigotes infected in human U2OS cells assessed as parasite growth inhibition after 72 hrs post infection by DRAQ5 staining based analysis; format: functional, organism-based
Summary of the method: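 U2OS cells were seeded at 700/well in high DMEM and held 24 h at 37 °C/5% CO2. They were infected with T. cruzi Y strain trypomastigotes from LLC-MK2 cultures at 4 parasites per host cell. Compounds were added on day 3 as 17 points of 2-fold dilution from 100 µM (1% DMSO final), with 96 h exposure. Cells were PFA-fixed, Draq5-stained and imaged. Infection ratio was normalized to infected DMSO and non-infected controls, and EC50 came from a sigmoidal fit. Two independent experiments were run.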

[6] = molecular target: Procathepsin L (Homo sapiens, UniProt P07711); test: Inhibition of Cathepsin L (unknown origin) using Z-Phe-Arg-7-amido-4-methylcoumarin as substrate preincubated for 2 mins followed by susbtrate addition by fluorescence based analysis
Summary of the method: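 Cathepsin L was used at 0.30 nM, at 37 °C in 100 mM acetate buffer pH 5.5 with 300 mM NaCl, 1 mM DTT, 1 mM EDTA, 5% v/v DMSO and 0.01% Triton X-100. Z-Phe-Arg-AMC hydrolysis rate was monitored by fluorescence (ex 355/em 460 nm).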

[7] = Cytotoxicity in human U2OS cells assessed as reduction in cell viability after […] by DRAQ5 staining based analysis
Summary of the method: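 Infected U2OS cells (Y strain, 4 parasites/cell) were exposed to 17 2-fold concentrations starting at 100 µM in 1% DMSO. Exposure was 96 h. Wells were PFA-fixed, Draq5-stained and imaged at 20X to count host cells. CC50 is the concentration that lowers the cell ratio to 0.5 versus the mean cell number in DMSO negative-control wells. Duplicate independent experiments.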

T1 sequence (P25779 whole entry): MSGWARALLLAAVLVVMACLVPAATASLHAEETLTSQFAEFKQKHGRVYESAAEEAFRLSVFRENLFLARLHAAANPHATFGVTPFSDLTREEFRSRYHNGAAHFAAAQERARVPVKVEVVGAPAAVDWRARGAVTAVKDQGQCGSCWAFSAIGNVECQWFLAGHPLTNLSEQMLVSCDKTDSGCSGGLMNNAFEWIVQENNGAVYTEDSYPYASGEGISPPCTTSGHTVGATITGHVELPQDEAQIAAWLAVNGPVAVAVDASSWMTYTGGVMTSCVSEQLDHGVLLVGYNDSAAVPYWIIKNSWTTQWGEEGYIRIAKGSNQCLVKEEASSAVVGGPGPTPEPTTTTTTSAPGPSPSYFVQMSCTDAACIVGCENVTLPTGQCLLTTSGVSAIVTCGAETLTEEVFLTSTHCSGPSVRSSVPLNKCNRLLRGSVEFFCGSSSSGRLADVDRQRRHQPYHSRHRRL
Chain of Procathepsin L (P07711 whole entry): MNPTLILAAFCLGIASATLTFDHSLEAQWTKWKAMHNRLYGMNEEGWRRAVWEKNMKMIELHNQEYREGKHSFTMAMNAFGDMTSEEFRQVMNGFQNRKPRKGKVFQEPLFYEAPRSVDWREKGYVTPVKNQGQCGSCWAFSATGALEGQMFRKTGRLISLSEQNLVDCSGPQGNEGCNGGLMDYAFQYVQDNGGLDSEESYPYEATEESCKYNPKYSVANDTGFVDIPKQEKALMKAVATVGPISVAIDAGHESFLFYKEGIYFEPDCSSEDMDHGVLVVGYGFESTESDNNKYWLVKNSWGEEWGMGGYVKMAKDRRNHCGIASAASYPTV
Chain of Cruzipain (Trypanosoma cruzi) (P25779 123-467 limits assumed): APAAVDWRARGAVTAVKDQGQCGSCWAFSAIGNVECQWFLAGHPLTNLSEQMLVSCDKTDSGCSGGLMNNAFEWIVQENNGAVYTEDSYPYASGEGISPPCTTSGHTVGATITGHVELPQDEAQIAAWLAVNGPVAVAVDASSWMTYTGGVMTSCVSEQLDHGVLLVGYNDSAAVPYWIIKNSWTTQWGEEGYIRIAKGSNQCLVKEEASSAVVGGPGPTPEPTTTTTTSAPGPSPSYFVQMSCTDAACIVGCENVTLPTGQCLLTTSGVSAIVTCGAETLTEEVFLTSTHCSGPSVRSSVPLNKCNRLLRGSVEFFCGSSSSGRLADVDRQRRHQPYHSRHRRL

Structure (SMILES) | V0 [1] [RFU/s] | Ki [2] [nM] | Ki [3] [nM] | logKw [4] | Ki [6] [nM] | EC50 [5] [nM] | Activity [5] | CC50 [7] [nM]
N#CC1(NC(=O)[C@H](Cc2ccccc2)N[C@@H](c2cccc(Cl)c2)C(F)(F)F)CC1 | 3.65 | 4.01 |  |  |  |  |  | 
N#CC1(NC(=O)[C@H](Cc2ccccc2)N[C@H](c2cccc(Cl)c2)C(F)(F)F)CC1 | 5.81 |  | 3160 | 1.7 |  |  | inactive | 
COc1ccc(C[C@H](N[C@@H](c2ccccc2)C(F)(F)F)C(=O)O)cc1 | 3.85 | 38.8 |  |  |  |  |  | 
CC(C)C[C@H](N[C@H](c1ccccc1)C(F)(F)F)C(=O)N[C@H](C#N)Cc1ccccc1 | 2.71 |  | 398 | 2.2 | 251 |  | inactive | 
COc1ccc(C[C@H](N[C@H](c2ccccc2)C(F)(F)F)C(=O)NC2(C#N)CC2)cc1 | 3.17 |  | 7940 | 1.5 |  |  |  | 
N#CC1(NC(=O)[C@H](Cc2ccccc2)N[C@@H](c2ccc(Br)cc2)C(F)(F)F)CC1 | 3.6 |  | 2000 | 1.7 | 251 |  | inactive | 
CC(C)C[C@H](N[C@@H](c1ccc(-c2ccc(F)cc2)cc1)C(F)(F)F)C(=O)NC1(C#N)CC1 | 3.87 | 4060 |  |  |  |  |  | 
N#CC1(NC(=O)[C@H](Cc2ccccc2)N[C@H](c2ccccc2)C(F)(F)F)CC1 | 3.53 |  |  | 1.4 |  |  | inactive | 
O=C(O)[C@H](Cc1c[nH]c2ccccc12)N[C@H](c1cccc(Cl)c1)C(F)(F)F | 4.15 | 168 |  |  |  |  |  | 
N#C[C@H](Cc1ccccc1)NC(=O)[C@H](Cc1ccccc1)N[C@H](c1ccc(-c2ccccc2)cc1)C(F)(F)F |  |  | > 10000 |  |  |  | inactive | 
N#C[C@@H](Cc1ccccc1)NC(=O)[C@H](Cc1ccccc1)N[C@@H](c1ccccc1)C(F)(F)F |  |  | 2510 | 2.6 | 631 |  | inactive | 
COc1ccc(C[C@H](N[C@H](c2ccccc2)C(F)(F)F)C(=O)N[C@@H](C#N)Cc2ccccc2)cc1 |  |  | > 10000 |  | > 10000 |  | inactive | 
COc1ccc(C[C@H](N[C@H](c2ccccc2)C(F)(F)F)C(=O)O)cc1 | 5.2 | 360 |  |  |  |  |  | 
CC(C)(F)C[C@H](N[C@@H](c1ccc(-c2ccc(S(C)(=O)=O)cc2)cc1)C(F)(F)F)C(=O)NC1(C#N)CC1 [ODANACATIB] |  |  |  | 2 | 1260 |  | inactive | 
N#CC1(NC(=O)[C@@H](Cc2c[nH]c3ccccc23)N[C@@H](c2ccccc2)C(F)(F)F)CC1 |  |  | > 10000 |  | 1260 | 25600 |  | 
N#CC1(NC(=O)[C@H](Cc2ccccc2)N[C@@H](c2ccccc2)C(F)(F)F)CC1 | 2.18 |  | 1000 | 1 | 158 |  | inactive | 
COc1ccc(C[C@H](N[C@@H](c2ccccc2)C(F)(F)F)C(=O)NC2(C#N)CC2)cc1 | 3.56 |  | 3980 | 1.4 |  |  | inactive | 
N#CC1(NC(=O)[C@H](Cc2ccccc2)NC(=O)c2ccccc2)CC1 |  |  | 316 |  |  |  |  | 
COc1ccc(C[C@H](N[C@H](c2ccccc2)C(F)(F)F)C(=O)N[C@H](C#N)Cc2ccccc2)cc1 |  |  | 3980 | 2.7 | 1580 |  | inactive | 
COc1ccc(C[C@H](N[C@@H](c2ccccc2)C(F)(F)F)C(=O)N[C@@H](C#N)Cc2ccccc2)cc1 |  |  | 398 | 2.7 | 631 |  | inactive | 
N#CC1(NC(=O)[C@H](Cc2c[nH]c3ccccc23)N[C@H](c2ccccc2)C(F)(F)F)CC1 |  |  | > 10000 |  | 1000 | 11500 |  | 33000
O=C(O)[C@H](Cc1c[nH]c2ccccc12)N[C@@H](c1cccc(Cl)c1)C(F)(F)F | 2.66 | 142 |  |  |  |  |  | 

Now from value to molecule, other results behind:

V0 [1] [RFU/s] | Ki [2] [nM] | Ki [3] [nM] | logKw [4] | Ki [6] [nM] | EC50 [5] [nM] | Structure (SMILES) | Activity [5] | CC50 [7] [nM]
3.85 |  | 7.94 | 2.6 | 794 |  | CC(C)C[C@H](N[C@@H](c1ccc(-c2ccccc2)cc1)C(F)(F)F)C(=O)NC1(C#N)CC1 | inactive | 
 |  | 50.1 |  | 63.1 |  | CC(C)C[C@H](NC(=O)c1ccccc1)C(=O)N[C@H](C#N)Cc1ccccc1 | inactive | 
 |  | 63.1 | 2.8 | 631 |  | CC(C)C[C@H](N[C@H](c1ccc(-c2ccccc2)cc1)C(F)(F)F)C(=O)NC1(C#N)CC1 | inactive | 
 |  | 1.58 | 2.3 | 5.01 |  | CC(C)C[C@H](N[C@@H](c1ccccc1)C(F)(F)F)C(=O)N[C@H](C#N)Cc1ccccc1 | inactive | 
 |  | 251 | 3.1 |  |  | CC(C)C[C@H](N[C@H](c1ccc(-c2ccccc2)cc1)C(F)(F)F)C(=O)N[C@H](C#N)Cc1ccccc1 | inactive | 
3.22 |  | 0.631 | 3.2 | 1580 |  | CC(C)C[C@H](N[C@@H](c1ccc(-c2ccccc2)cc1)C(F)(F)F)C(=O)N[C@H](C#N)Cc1ccccc1 | inactive | 
2.91 |  | 1.58 |  | 25.1 |  | CC(C)C[C@H](N[C@@H](c1ccc(-c2cncnc2)cc1)C(F)(F)F)C(=O)N[C@H](C#N)Cc1ccccc1 | inactive | 
 |  | 79.4 | 2.8 | 1000 |  | CC(C)C[C@H](N[C@H](c1ccc(-c2ccc(F)cc2)cc1)C(F)(F)F)C(=O)NC1(C#N)CC1 | inactive | 
 |  | 50.1 |  | 20 |  | CC(C)C[C@H](NC(=O)c1ccccc1)C(=O)NC1(C#N)CC1 | inactive | 
 |  | 39.8 |  |  |  | CC(C)C[C@H](N[C@@H](c1ccccc1)C(F)(F)F)C(=O)NC1(C#N)CC1 | inactive | 
3.75 | 143 | 200 | 1.1 |  |  | CC(C)C[C@H](N[C@H](c1ccccc1)C(F)(F)F)C(=O)NC1(C#N)CC1 | inactive | 
